Experimental data from different studies.
Compare with care: the assays were run in different laboratories. pEC50, pIC50: −log10 of the molar value.
Cell line: HepG2
Observed: cell growth or viability

COc1ccc(NC(=O)c2c(Nc3ccccc3)sc(C(=O)NN=Cc3ccc(Br)cc3)c2NC(C)=O)cc1 has a viability of 85.2% (SRB; 1 µM, 48 h).
Cc1cc(Nc2ccc(C(=O)N/N=C/c3cccs3)cc2)c2cccc(O)c2n1 has an inhibition of 49% (MTT; 20 µM).
c1ccc2[nH]c(-c3ccc4c(c3)OCO4)nc2c1 has a pIC50 of under 4.00 (MTT; 48 h).
Cc1cc(=O)oc2ccc(-c3cc(-c4ccccc4)nc(N)n3)c(O)c12 has an inhibition of 5% (MTT; 32 µg/mL, 72 h).
For COc1ccc(NC(=O)c2c(Nc3ccccc3)sc(C(=O)NN=Cc3ccc(Cl)cc3)c2NC(C)=O)cc1, the viability was 100% (SRB; 1 nM, 48 h).
For Clc1ccc(-c2nc3ccccc3n2Cc2ccccc2)cc1Cl, the pIC50 was 4.30 (MTT).
With O=C(CN1C(=O)/C(=C/c2cccc(O)c2)SC1=S)Nc1ccccc1 the inhibition was 5.11% (MTT; 10 µM).
For Cc1cc(=O)oc2ccc(-c3cc(-c4cccc(Cl)c4)nc(N)n3)c(O)c12, the inhibition was 19% (MTT; 32 µg/mL, 72 h).
The viability of COc1ccc(NC(=O)c2c(Nc3ccccc3)sc(C(=O)NN=Cc3ccccc3)c2NC(C)=O)cc1 is reported as 60.2% (SRB; 100 µM, 48 h).
With COc1cccc(NC(=O)CN2C(=O)/C(=C/C3CC3)SC2=S)c1 the inhibition was 12.1% (MTT; 10 µM).
CCOC(=O)c1ccc(-n2c(C)cc(C)c(C#N)c2=O)cc1 has a viability of 90.3% (MTT; 6.25 µM, 24 h).
CCn1cc(-c2nc(C)no2)c(=O)c2cc(F)c(N3CCC(C(C)C)CC3)cc21 has a pEC50 of under 4.40 (ATP luminescence; 48 h).
With COc1ccc(NC(=O)c2c(Nc3ccccc3)sc(C#N)c2NC(=O)CNc2ccc(OC)c(OC)c2)cc1 the viability was 60.6% (SRB; 100 µM, 48 h).
The viability of CCOC(=O)c1ccc(NC(=O)C2=C3C(=Nc4ccccc43)NC2=O)cc1 is reported as 100% (MTT; 1.56 µM, 24 h).
Clc1ccc(-c2nc3ccccc3[nH]2)cc1Cl gave a pIC50 of 5.13 (MTT; 48 h).
COc1ccc(NC(=O)c2c(Nc3ccccc3)sc(C#N)c2NC(=O)CNc2ccccc2)cc1 gave a viability of 102% (SRB; 1 nM, 48 h).
CC(=O)Nc1cccc(-n2c(=O)n(C3CC3)c(=O)c3c(Nc4ccc(I)cc4F)n(C)c(=O)c(C)c32)c1 gave a viability of 103% (resazurin; 390 pM, 72 h).
With Cc1ccc2nc(-c3ccco3)[nH]c2c1 the pIC50 was under 4.00 (MTT; 48 h).
COc1ccc(NC(=O)c2c(Nc3ccccc3)sc(C#N)c2NC(=O)CNc2ccc(O)cc2)cc1 has a viability of 61.6% (SRB; 10 µM, 48 h).
O=C(N/N=C/CN1CCCCC1)Nc1cc2c(Nc3ccc(F)c(Cl)c3)ncnc2cc1O[C@H]1CCOC1 gave a pIC50 of 6.38 (MTT; 72 h).
The viability of COc1cccc2c1C(=O)c1c(O)c3c(c(O)c1C2=O)C[C@@](O)(C(=O)CO)C[C@@H]3O[C@H]1C[C@H](N)[C@H](O)[C@H](C)O1 is reported as 6.3% (MTT; 100 µM, 24 h).
CCn1cc(C(N)=O)c(=O)c2cc(F)c(N3CCC(C)CC3)cc21 gave a pEC50 of under 4.40 (ATP luminescence; 48 h).
With COc1ccc(NC(=O)c2c(Nc3ccccc3)sc(C#N)c2NC(=O)CNc2ccccc2[N+](=O)[O-])cc1 the viability was 89.7% (SRB; 100 µM, 48 h).
For CCOC(=O)c1ccc(-n2c(N)c(C#N)c(CC#N)c(C#N)c2=O)cc1, the viability was 90.2% (MTT; 3.125 µM, 24 h).
